{"source": "ChEMBL document CHEMBL3826951", "about": "“Discovery of Benzocycloalkane Derivatives Efficiently Blocking Bacterial Virulence for the Treatment of Methicillin-Resistant S. aureus (MRSA) Infections by Targeting Diapophytoene Desaturase (CrtN)” (J Med Chem, 2016)", "key": {"[1]": {"system": "Staphylococcus aureus", "assay": "(§1) Attenuation of methicillin-resistant Staphylococcus aureus Mu 50 virulence in BALB/c mouse systemic infection model assessed as decrease in bacterial survival in liver at 200 mg/kg, ip administered every 12 hrs for 108 hrs followed by bacterial challenge after first 12 hrs of compound dosing measured 5 days post infection", "type": "functional, Mu50", "outline": "(§2)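 Female BALB/c mice, 6-8 weeks old. Dosed ip every 12 h for 108 h. Challenged with 100 µL at 12 h: 1.6 × 10^8 CFU Mu50 or 4 × 10^7 CFU USA400 MW2. Sacrificed 5 days post-infection. Livers and kidneys homogenised in PBS/0.1% Triton X-100, serially plated on TSA, CFU counted; two-tailed Mann-Whitney.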"}, "[2]": {"system": "Staphylococcus aureus", "assay": "as §1, with “kidney” for “liver”", "type": "functional, Mu50", "outline": "as §2"}, "[3]": {"system": "Staphylococcus aureus", "assay": "as §1, with “USA400 MW2” for “Mu 50”, “burden” for “survival”", "type": "functional", "outline": "as §2"}, "[4]": {"system": "Staphylococcus aureus", "assay": "as §1, with “USA400 MW2” for “Mu 50”, “burden” for “survival”, “50” for “200”", "type": "functional", "outline": "as §2"}, "[5]": {"system": "Staphylococcus aureus", "assay": "as §1, with “50” for “200”", "type": "functional", "conditions": "Mu50", "outline": "as §2"}, "[6]": {"system": "Staphylococcus aureus", "assay": "as §1, with “kidney” for “liver”, “50” for “200”", "type": "functional", "conditions": "Mu50", "outline": "as §2"}, "[7]": {"molecular_target": "T1, 4,4'-diapophytoene synthase (Staphylococcus aureus, UniProt A9JQL9)", "T1 sequence (A9JQL9 whole entry)": "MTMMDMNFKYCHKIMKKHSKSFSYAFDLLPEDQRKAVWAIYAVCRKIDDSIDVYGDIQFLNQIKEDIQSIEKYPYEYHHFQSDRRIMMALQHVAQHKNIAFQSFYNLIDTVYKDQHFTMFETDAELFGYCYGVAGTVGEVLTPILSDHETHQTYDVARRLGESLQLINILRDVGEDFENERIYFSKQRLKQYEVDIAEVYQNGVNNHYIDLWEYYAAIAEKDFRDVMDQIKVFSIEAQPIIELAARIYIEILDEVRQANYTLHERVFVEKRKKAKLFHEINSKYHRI", "assay": "Inhibition of Staphylococcus aureus ATCC 27659 full length His-tagged dehydrosqualene synthase expressed in Escherichia coli BL21 (DE3) cells assessed as reduction in staphyloxanthin pigment formation after 72 hrs by spectrophotometric analysis"}}, "note": "Calls of active or inactive are those of the source. No cut-off for these calls is given here.", "data": [{"smiles": "O=P([O-])([O-])C(CCCc1cccc(Oc2ccccc2)c1)S(=O)(=O)[O-].[K+].[K+].[K+]", "note": "(configuration not stated)", "values": [{"measurement": "Activity", "setting": "[1]", "value": 2.84, "unit": "log10CFU"}, {"measurement": "Activity", "setting": "[2]", "value": 0.3, "unit": "log10CFU"}, {"measurement": "Activity", "setting": "[3]", "value": 1.59, "unit": "log10CFU"}, {"measurement": "Activity", "setting": "[4]", "value": "inactive"}, {"measurement": "Activity", "setting": "[5]", "value": "Active"}, {"measurement": "Activity", "setting": "[6]", "value": "inactive"}, {"measurement": "IC50", "setting": "[7]", "value": 83.4, "unit": "nM"}]}]}
